This is a sample that favours compounds with a hit; in the whole collection about 1.3% have one here.
Tn7 DDE FP – inhibitors of Tn7 peptide binding to fibrin DD(E), primary screen, biochemical, fluorescence polarization, human fibrin, Tn7 probe. Fibrinogen beta chain (Homo sapiens), P02675. AID 720508, 2013. FP displacement of FITC-Tn7 peptide from fibrin DD(E); 0% = median of compound wells per plate. 370,000 tested, 0.13% active. inhibition, % at 8.3 µM;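 active means inhibition above the mean of compounds falling within the control limits plus 3 SD of them, cut at about 14% in these data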;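 further: 0% = plate median of compound wells and 100% = 10 µM Aha-Tn7 peptide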
Target sequence (P02675 whole entry, looked up): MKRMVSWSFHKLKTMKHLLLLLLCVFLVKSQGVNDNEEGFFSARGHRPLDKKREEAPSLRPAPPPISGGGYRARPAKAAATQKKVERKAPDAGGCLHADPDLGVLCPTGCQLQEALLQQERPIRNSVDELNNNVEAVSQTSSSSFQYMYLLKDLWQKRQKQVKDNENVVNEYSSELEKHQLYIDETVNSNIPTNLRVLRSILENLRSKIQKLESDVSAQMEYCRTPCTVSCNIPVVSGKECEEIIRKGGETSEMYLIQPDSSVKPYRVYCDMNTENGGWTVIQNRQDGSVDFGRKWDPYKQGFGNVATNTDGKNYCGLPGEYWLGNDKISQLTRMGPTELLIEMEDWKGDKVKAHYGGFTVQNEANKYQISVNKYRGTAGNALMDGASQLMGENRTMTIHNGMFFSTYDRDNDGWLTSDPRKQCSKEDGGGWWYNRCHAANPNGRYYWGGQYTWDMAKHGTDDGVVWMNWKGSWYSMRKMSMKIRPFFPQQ
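Assay system: Human fibrin DD(E) protein | Medium: Tris buffer with calcium and detergent, pH 7.8 | Reagent: 0.1 µM fluorescent Tn7 | Compound dosing: Single point at 8.3 µM | Times: 10 min preincubation, 3 h with tracer, room temperature | Detection: Fluorescence polarization of the labelled Tn7 tracer | Controls: Aha-Tn7 high control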
CRFBP-R2 block – antagonists of CRF-BP/CRF-R2 complex, primary screen, cell-based, HEK293, calcium dye fluorescence, uHTS; CRF-induced calcium fluorescence; inhibition, % at 11.8 µM; 350,000 tested, 0.59% active; AID 588475, 2011;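 active means inhibition of the ligand-induced calcium signal above about 50% at the single tested concentration, limit read from the data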
CRFR2-BP ag – agonists of CRF-BP/CRF-R2 complex, primary screen, cell-based, HEK293, calcium dye fluorescence, uHTS | activation, % at 13.2 µM | 350,000 tested, 0.46% active | calcium dye fluorescence (FLIPR); percent of saturating CRF peptide response;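 active means activation of at least 50%, plus an integration ratio under a set limit after plate pattern correction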;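 further: plate controls were neutral control wells without compound for no effect and CRF at EC100 for full effect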
DDE Tn6 FP inh – inhibitors of Tn6 peptide binding to fibrin DD(E), primary screen, biochemical, fluorescence polarization, human fibrin, Tn6 probe; Fibrin DD(E) TRITC-Tn6 fluorescence polarization displacement; inhibition, % at 8.3 µM; 370,000 tested, 0.21% active; AID 720509, 2013;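 active means inhibition above a per-campaign cutoff: mean of compounds within control limits plus 3 SD, cut at about 15% in these data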;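 further: 0% = median of all compound wells on the plate and 100% = blocking peptide control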
Tn7 DDE conf – inhibitors of Tn7 peptide binding to fibrin DD(E), confirmation, biochemical, fluorescence polarization, human fibrin, Tn7 probe; FP displacement of TRITC-Tn7 peptide from DD(E); 0% set at plate's compound-well median; inhibition, % at 8.3 µM; 460 tested, 5% active; shares compounds with Tn7 DDE FP;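 active means inhibition above the campaign cutoff, the mean of compounds within control limits plus 3 SD, cut at about 14% in these data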;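 further: 100% = median FP of high control wells holding Aha-Tn7 inhibitor peptide; displacers lower polarization since freed probe rises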
DDE Tn7 FP ctr – counter-screen for inhibitors of Tn7 peptide binding to fibrin DD(E); inhibition, % at 8.3 µM; 460 tested, 3% active; TRITC-Tn7 probe displacement, fluorescence polarization; AID 720633; shares compounds with Tn7 DDE FP;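 active means inhibition above the cutoff, the mean of compounds lying between the control bounds plus 3 SD of those compounds, cut at about 17% in these data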;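 further: 0% = median of compound sample wells and 100% = excess unlabeled Aha-Tn7 peptide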
* marks the source's active call; other numbers are inactive results.

How did COc1ccc(S(=O)(=O)N2CCN(C(=O)CN3C(=O)NC4(CCCC4)C3=O)CC2)cc1 do in these assays?
Tn7 DDE FP: 1.0; CRFBP-R2 block: -1.1; CRFR2-BP ag: -2.3; DDE Tn6 FP inh: -1.1

How did CCCCN(C)C(=O)c1cc2cc3ccc(OC)cc3nc2s1 do in these assays?
Tn7 DDE FP: 14.5*; CRFBP-R2 block: -12.1; CRFR2-BP ag: 0.1; DDE Tn6 FP inh: -1.6; Tn7 DDE conf: 4.2; DDE Tn7 FP ctr: 4.6

Results for N#Cc1cccc(NC(=O)OCCCN2CCC3(CCCCC3)C2=O)c1 ?
Tn7 DDE FP: -0.3; DDE Tn6 FP inh: 4.3

What do the screens show for `O=C(c1cc(-c2ccc(O)cc2)on1)N1CCc2ccccc2C1`?
Tn7 DDE FP: 17.8*; CRFBP-R2 block: -17.8; CRFR2-BP ag: -0.5; DDE Tn6 FP inh: -5.0; Tn7 DDE conf: 4.0; DDE Tn7 FP ctr: -1.0

How did Cc1ccc(-c2nc3ncccn3c2NC(=O)c2cccc(C)c2)cc1 do in these assays?
Tn7 DDE FP: -5.7; DDE Tn6 FP inh: -12.2

Results for Cc1ccc(OCCC(=O)OCC(=O)N2CCN(S(=O)(=O)c3ccc(Cl)cc3)CC2)cc1 ?
Tn7 DDE FP: 14.7*; CRFBP-R2 block: -2.2; CRFR2-BP ag: 7.0; DDE Tn6 FP inh: 0.3; Tn7 DDE conf: -4.3; DDE Tn7 FP ctr: -5.5

Results for COc1ccc(NC(=O)COC(=O)CC2Sc3ccccc3NC2=O)cc1 (stereo not given) ?
Tn7 DDE FP: 14.8*; CRFBP-R2 block: 19.4; CRFR2-BP ag: -0.2; DDE Tn6 FP inh: 1.8; Tn7 DDE conf: 3.5; DDE Tn7 FP ctr: 4.3

What do the screens show for `O=C(CCCn1c(SCC(=O)NC2CCCCC2)nc2ccccc2c1=O)NCC1CCCO1` (stereo not given)?
Tn7 DDE FP: -6.3; CRFBP-R2 block: 1.6; CRFR2-BP ag: 1.7; DDE Tn6 FP inh: -9.5

Results for C=CCn1c(=O)[nH]c2nc3cc(N=CN(C)C)c(C)cc3nc2c1=O ?
Tn7 DDE FP: 23.4*; CRFBP-R2 block: -76.0; CRFR2-BP ag: 144.0*; DDE Tn6 FP inh: 4.4; Tn7 DDE conf: -7.3; DDE Tn7 FP ctr: 4.6

What do the screens show for `C#CCn1cc(/C=N/NC(=O)COc2cccc3cccnc23)c2ccccc21`?
Tn7 DDE FP: 14.2*; CRFBP-R2 block: -2.5; CRFR2-BP ag: -1.6; DDE Tn6 FP inh: 1.3; Tn7 DDE conf: -4.5; DDE Tn7 FP ctr: -19.7

What do the screens show for `COc1cc(/C=C(\C#N)c2nnc(N3CCOCC3)n2-c2ccccc2)ccc1O`?
Tn7 DDE FP: -5.3; CRFBP-R2 block: 7.5; CRFR2-BP ag: 14.1; DDE Tn6 FP inh: 3.4

Results for CCOc1ccc(C(C)=O)cc1CSc1nnc(-c2ccoc2C)n1N ?
Tn7 DDE FP: 16.5*; CRFBP-R2 block: -6.6; CRFR2-BP ag: 0.3; DDE Tn6 FP inh: 10.8; Tn7 DDE conf: 8.9; DDE Tn7 FP ctr: 0.8

What do the screens show for `CCc1nc2ccc(C(=O)NCCc3ccccc3OC)cc2nc1CC`?
Tn7 DDE FP: 13.9*; CRFBP-R2 block: 15.7; CRFR2-BP ag: -5.5; DDE Tn6 FP inh: 5.8; Tn7 DDE conf: 4.0; DDE Tn7 FP ctr: 6.1

What do the screens show for `CCC(C)[C@H](NC(=O)N1CCC(C)CC1)C(=O)O` (stereo not given in full)?
Tn7 DDE FP: 14.3*; CRFBP-R2 block: 9.9; CRFR2-BP ag: 0.7; DDE Tn6 FP inh: 8.1; Tn7 DDE conf: -3.1; DDE Tn7 FP ctr: -7.8

What do the screens show for `COc1ccc(C2=Nn3c(nnc3-c3cccnc3)SC2)cc1OC`?
Tn7 DDE FP: 2.9; CRFBP-R2 block: -2.4; CRFR2-BP ag: -1.0; DDE Tn6 FP inh: 5.5

What do the screens show for `Cc1cc(C)n(-c2nc3ccccc3c(=O)n2OCC(=O)Nc2c(C)cccc2C)n1`?
Tn7 DDE FP: 16.0*; CRFBP-R2 block: -8.9; CRFR2-BP ag: -2.1; DDE Tn6 FP inh: 1.8; Tn7 DDE conf: -14.8; DDE Tn7 FP ctr: -11.7

How did CC(C)c1ccc(OC[C@@H](O)CN2CCC(C(O)(c3ccccc3)c3ccccc3)CC2)cc1 do in these assays?
Tn7 DDE FP: -2.7; DDE Tn6 FP inh: -4.3

What do the screens show for `CCN(CC)c1ccc(C=C2C(=O)OC(c3ccccc3)OC2=O)cc1` (stereo not given)?
Tn7 DDE FP: 0.7; CRFBP-R2 block: -47.5; CRFR2-BP ag: 2.2; DDE Tn6 FP inh: -1.2

How did CCOc1ccc(CCNC(=O)c2cccc(NC3=NC4CS(=O)(=O)CC4S3)c2)cc1 (stereo not given) do in these assays?
Tn7 DDE FP: -7.6; CRFBP-R2 block: 7.9; CRFR2-BP ag: -2.2; DDE Tn6 FP inh: 8.2

Results for CC(=O)c1cc(-c2cccc(C#N)c2)c(=O)n2c1CCC2 ?
Tn7 DDE FP: 3.3; DDE Tn6 FP inh: 0.9

Results for Cc1cc(O)cc(=O)n1-c1ccc(OC(F)F)cc1 ?
Tn7 DDE FP: -6.8; DDE Tn6 FP inh: 11.1

What do the screens show for `CN1C(=O)C[C@@](C#N)(C(=O)N2CCOCC2)[C@H]1c1ccccc1`?
Tn7 DDE FP: 5.6; DDE Tn6 FP inh: 4.5

Results for C[C@@H]1OCN(C)[C@H]2C[C@H]3c4[nH]c5cccc(-c6ccccc6)c5c4CCN3C[C@@H]12 ?
Tn7 DDE FP: 0.2; DDE Tn6 FP inh: -10.1

Results for Cc1cccc(N2C(=O)CN(Cc3cccs3)C2=S)c1 ?
Tn7 DDE FP: 14.7*; CRFBP-R2 block: 13.4; CRFR2-BP ag: -0.6; DDE Tn6 FP inh: -0.9; Tn7 DDE conf: 1.2; DDE Tn7 FP ctr: 1.4

What do the screens show for `CCCN1CC(=O)N2[C@H](C[C@@]3(n4ccc5ccccc54)c4ccccc4N(S(=O)(=O)c4ccccc4)[C@@H]23)C1=O`?
Tn7 DDE FP: -4.6; DDE Tn6 FP inh: -0.7

How did COC(=O)C1=C(C)N(Cc2ccc(Br)cc2)C(=S)NC1c1cccc(Br)c1 (stereo not given) do in these assays?
Tn7 DDE FP: -6.0; DDE Tn6 FP inh: -1.9

What do the screens show for `CN1CCN(C(=O)OCCOCCOC(=O)N2CCN(C)CC2)CC1`?
Tn7 DDE FP: 13.9*; CRFBP-R2 block: -4.0; CRFR2-BP ag: -0.3; DDE Tn6 FP inh: 9.2; Tn7 DDE conf: 0.3; DDE Tn7 FP ctr: 1.0

How did COc1ccc(S(=O)(=O)Nc2ccccc2C)cc1C(=O)N1CCOCC1 do in these assays?
Tn7 DDE FP: -8.7; CRFBP-R2 block: 10.6; CRFR2-BP ag: -0.2; DDE Tn6 FP inh: 2.2

What do the screens show for `COc1ccc(CNC(=O)C(OC(=O)c2ccco2)c2ccccc2F)cc1` (stereo not given)?
Tn7 DDE FP: 14.2*; CRFBP-R2 block: 3.8; CRFR2-BP ag: 0.3; DDE Tn6 FP inh: -3.0; Tn7 DDE conf: 4.7; DDE Tn7 FP ctr: 5.3

Results for COC(=O)C1CN(Cc2ccc(OC)cc2)CCS(=O)(=O)N1Cc1ccccc1 (stereo not given) ?
Tn7 DDE FP: -2.2; DDE Tn6 FP inh: 1.4

Bioassay records (PubChem)
